Experimental findings from article PMC3372638 (Journal of Molecular Biology, 2012) are described below.

In general, Kd refers to a measure of binding affinity in units of concentration. For orientation: stoichiometry N means a count of units in the complex or per binding partner.

Data set [1] deals with T1, HsP5CDH (Homo sapiens, UniProt P30038).
T1 sequence (P30038 18-563): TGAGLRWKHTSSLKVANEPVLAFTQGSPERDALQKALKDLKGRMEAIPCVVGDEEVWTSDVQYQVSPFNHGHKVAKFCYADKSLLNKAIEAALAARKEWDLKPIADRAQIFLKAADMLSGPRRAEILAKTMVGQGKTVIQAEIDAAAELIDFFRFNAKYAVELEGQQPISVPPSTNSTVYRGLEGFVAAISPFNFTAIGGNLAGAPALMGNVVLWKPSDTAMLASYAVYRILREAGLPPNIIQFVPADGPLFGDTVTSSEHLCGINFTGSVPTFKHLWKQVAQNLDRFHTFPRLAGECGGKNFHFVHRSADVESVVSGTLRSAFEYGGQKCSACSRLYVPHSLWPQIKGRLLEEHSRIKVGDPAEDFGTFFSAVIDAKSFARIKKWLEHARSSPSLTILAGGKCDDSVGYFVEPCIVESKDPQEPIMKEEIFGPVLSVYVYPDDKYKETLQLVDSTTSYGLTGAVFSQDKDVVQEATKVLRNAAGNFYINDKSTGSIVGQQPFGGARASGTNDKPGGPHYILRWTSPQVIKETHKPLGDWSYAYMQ
The experiment in a line: isothermal titration calorimetry. In kind it is binding. The method, boiled down: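 His-tagged human P5CDH was expressed in E. coli BL21(DE3)pLysS and purified by Ni2+-affinity then anion exchange. It was dialysed into 50 mM Tris, 50 mM NaCl, 0.5 mM THP, 0.5 mM EDTA, 5 % glycerol, pH 8.0, with NAD+ dissolved in the dialysate and pH-matched. Run at 25 °C: 20 μl NAD+ injections every 240 s, 250 rpm, 4 μl pre-injection discarded. Three titrations (30, 34, 47 μM protein) were fitted globally to a single-site model.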
(In general: Isothermal titration calorimetry measures the heat released or taken up as one component is titrated into another.)

The target of data set [2] is T2, HsP5CDH (Homo sapiens, UniProt P30038, S352A).
T2 sequence (P30038 18-563 S352A): T1 sequence (P30038 18-563) with S335A
The data set is described as follows: isothermal titration calorimetry. Type of data set: binding. The method, boiled down: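 Site-directed S352A mutant of His-tagged human P5CDH was expressed in E. coli BL21(DE3)pLysS and purified by Ni2+-affinity and anion exchange. It was dialysed into 50 mM Tris, 50 mM NaCl, 0.5 mM THP, 0.5 mM EDTA, 5 % glycerol, pH 8.0, with NAD+ in the dialysate and pH-matched. Titrated at 25 °C: 20 μl injections at 240-s intervals, 250 rpm, 4 μl pre-injection discarded. Fitted to a single-site binding model.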

The data set “AUC” deals with the molecule itself. The experiment in a line: AUC.
The data set “crystal structure” deals with the molecule itself. The experiment in a line: crystal structure.

Substitutions are numbered along the chain they refer to.

Consider `NC(=O)c1ccc[n+]([C@@H]2O[C@H](COP(=O)(O)OP(=O)(O)OC[C@H]3O[C@@H](n4cnc5c(N)ncnc54)[C@H](O)[C@@H]3O)[C@@H](O)[C@H]2O)c1` [NAD^+], for which the dissociation constant Kd stood at 15 µM at HsP5CDH [1] and 10 µM on HsP5CDH [2].

B1: human Δ1-pyrroline-5-carboxylate dehydrogenase (enzyme, UniProt P30038-1 18-563, looked up)
chain: T1 sequence (P30038 18-563)
For B1, in the data set “AUC”, the “stoichiometry N” value was 2.

B2: human Δ1-pyrroline-5-carboxylate dehydrogenase with Ser352 mutated to Ala (enzyme, UniProt P30038-1 18-563, looked up)
chain: T1 sequence (P30038 18-563) with S335A
With B2, in the data set “crystal structure”, the binding result is given as “binds”.

B3: human Δ1-pyrroline-5-carboxylate dehydrogenase with Ser352 mutated to Leu (enzyme, UniProt P30038-1 18-563, looked up)
chain: T1 sequence (P30038 18-563) with S335L
As for B3, the binding result in the data set “crystal structure” is “binds”.
